TAG inh – triacylglycerol accumulation inhibition | H9c2 cells, Nile Red lipid (TAG) fluorescence; cells loaded with 200 µM oleic acid | hit rate 0.66% among 230,000 | inhibition, % at 12.5 µM;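 active means pattern-corrected inhibition of lipid staining of at least 50% with the nuclear-stain viability signal not falling by more than 50%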
Jurkat NFkB inh – inhibitors of the PMA/ionomycin-induced NF-kB reporter in Jurkat cells; PMA/ionomycin-induced NF-kB luciferase reporter, luminescence; inhibition, % at 4 µM; hit rate 0.53% among 330,000; AID 435003; in the data active means inhibition above about 50%
697 NFkB inh – inhibitors of the PMA/ionomycin-induced NF-kB reporter in 697 B cells. 697 B-cell NF-kB luciferase reporter, 16 h. inhibition, % at 4 µM. hit rate 0.33% among 330,000; in the data active means inhibition above about 35%
Lipid droplet – hepatic lipid droplet formation modulation | hit rate 0.4% among 240,000 | inhibition, % at 6.5 µM | AML12 mouse hepatocytes, oleate lipid droplets, BODIPY imaging | AID 1656;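 active means lipid droplet intensity inhibited by at least 50%, with more than 500 cells counted; inconclusive means wells with under 300 cells, treated as cytotoxic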
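Test system: AML12 hepatocytes (mouse); reagent: oleate loading, 100 µM; dosing: one dose, 6.5 µM compound; incubation: overnight exposure; signal: fluorescence imaging, 20x objective, two fields per well; read-out basis: % inhibition of corrected integrated BODIPY droplet signal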
APP transl inh – APP translation inhibition; SH-SY5Y APP 5'UTR-luciferase reporter, luminescence; inhibition, % at 2 µM; hit rate 0.82% among 190,000;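 active means inhibition above a set limit, derived from the sample mean plus 3 SD, cut at about 45% in these data; inconclusive means one replicate passes the limit while the other fails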
aSyn UTR inh – 5' untranslated region of α-synuclein, MLPCN primary screen; alpha-synuclein 5'UTR reporter, inhibitor activity; inhibition, % (tested at 7.5 µM); hit rate 0.82% among 300,000; AID 1813; in the data active means inhibition above about 60%; inconclusive means no clear call, values can overlap the other calls;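 further: H4 neuroglioblastoma cells stably carrying SNCA 5'UTR luciferase fusion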
Jurkat NFkB conf – lowers PMA/ionomycin-induced NF-kB signal in Jurkat cells. Jurkat NF-kB luciferase, 16 h. inhibition, % at 4 µM. hit rate 27% among 2,700. shares compounds with Jurkat NFkB inh;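 active means inhibition reaching about 45% at 4 µM in either replicate, limit read from the data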
697 NFkB conf – inhibitors of the PMA/ionomycin-induced NF-kB reporter in 697 B cells, retest. AID 449746. shares compounds with 697 NFkB inh. hit rate 35% among 2,000. inhibition, % at 4 µM. 697 B-cell NF-kB luciferase, 16 h; in the data active means inhibition mostly above about 28%, no sharp cut-off; inactive means mostly below about 22%
TAG conf – confirmation of triacylglycerol accumulation inhibitors. shares compounds with TAG inh. AID 651629. H9c2 lipid accumulation, Nile Red fluorescence; cells loaded with 200 µM oleic acid. hit rate 71% among 990. inhibition, % at 12.5 µM;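 active means mean inhibition across replicates of 40% or more; inactive means mean inhibition below 40%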
Numbers stand for hits; - = inactive; ? = inconclusive; . = not tested or not shown. Shown are actives, neighbours in structure and some others; about 1.9% of the full set was active somewhere.

SMILES	TAG inh	Jurkat NFkB inh	697 NFkB inh	Lipid droplet	APP transl inh	aSyn UTR inh	697 NFkB conf	others
COP(=S)(OC)Oc1ccc(Sc2ccc(OP(=S)(OC)OC)cc2)cc1	-	.	.	.	.	.	.
COc1cc2c(c(OC)c1OC)-c1ccc(O)cc1C(NC(C)=O)CC2 (stereo not given)	52	.	.	.	.	.	.	TAG conf=58
O=C1CN(O)C(c2ccccc2Cl)=c2cc(Br)ccc2=N1	.	-	-	-	.	-	.
CNC(=O)c1cccn(Cc2ccc(C(F)(F)F)cc2)c1=O	-	-	50	-	-	-	61
Cn1c(=O)cc(OCC(=O)N2CCC3(CC2)OCCO3)c2ccccc21	.	-	42	-	-	-	40
C(CCc1nn[nH]n1)CCc1nn[nH]n1	.	-	-	-	-	-	.
COc1ccc(N=Nc2c(O)[nH]c(=S)[nH]c2=O)cc1	-	-	-	-	-	-	.
CCCCOC(=O)COc1cc(C)cc2oc(=O)c3c(c12)CCC3	-	-	-	.	-	-	.
Cn1cnc([N+](=O)[O-])c1Sc1ccc([N+](=O)[O-])cc1	-	-	36	-	-	-	43
CC(C)CN1Cc2ccccc2-n2nncc2C1	-	.	.	.	.	.	.
COc1ccccc1C1=NCc2nnc(C)n2-c2ccc(Cl)cc21	.	-	-	-	-	-	.
COc1ccc(CCNC2CCCCC2)cc1	-	-	-	-	-	-	.
COC(=O)C1=C(c2cccc(C#N)c2)C[C@@H]2CC[C@H]1N2C(=O)N1CCc2cc(OC)c(OC)cc2C1	-	-	-	.	.	.	.
COCCCn1c(N)c(C(=O)Nc2ccccc2)c2nc3ccccc3nc21	59	-	-	-	.	-	.	TAG conf=72
CC(=O)OC12COC1CC(O)C1(C)C(=O)C(O)C3=C(C)C(O)CC(O)(C(OC(=O)c4ccccc4)C21)C3(C)C (stereo not given)	65	.	.	.	.	.	.	TAG conf=85
Nc1ccccc1C(=O)OCCOc1ccccc1	-	-	-	-	-	.	-	Jurkat NFkB conf=-
CC(C)(O)/C=C/C(=O)[C@](C)(O)C1[C@H](O)C[C@@]2(C)C3CC=C4C(C[C@H](O)[C@@H](O)C4(C)C)[C@]3(C)C(=O)C[C@]12C (stereo not given in full)	-	62	41	.	.	.	50	Jurkat NFkB conf=-
CC1=CC(=C2C(=O)NC(=S)NC2=O)C=C(C(F)(F)F)N1Cc1ccccc1	54	70	-	?	90	113	.	Jurkat NFkB conf=-;TAG conf=-
O=c1ccc2cc3ccoc3c(O)c2o1	.	-	-	.	.	.	.
COc1ccc(C[C@@H]2c3cc(O)c(OC)cc3CCN2C)cc1O	68	-	-	-	-	-	.	TAG conf=-
C[C@@H]1C2C[C@@]34COC(=O)C3=CC=C[C@H]4[C@@]13C[C@H](c1ccoc1)O[C@@H]3O2	.	-	-	-	-	.	.
COc1ccc(CC2c3cc(OC)c(OC)cc3CCN2C)cc1OC (stereo not given)	.	-	-	.	-	-	.
COc1ccc(C2=NCc3nnc(C)n3-c3ccc(Cl)cc32)cc1Cl	-	-	45	-	-	-	35
CCCCOC(=O)c1ccccc1C(=O)OCc1ccccc1	.	-	-	.	.	.	.
COc1cc2c(c(OC)c1OC)-c1ccc(O)cc1[C@@H](NC(C)=O)CC2	.	77	-	.	.	?	-	Jurkat NFkB conf=64
SMILES	TAG inh	Jurkat NFkB inh	697 NFkB inh	Lipid droplet	APP transl inh	aSyn UTR inh	697 NFkB conf	others
O=C1/C(=C/c2ccccc2)C[C@@]2(O)[C@H]3Cc4ccc(O)c5c4[C@@]2(CCN3CC2CC2)C1O5 (stereo not given in full)	.	85	55	.	.	.	50	Jurkat NFkB conf=-
CCOc1ccc(-n2c(-c3ccoc3)nc3ccccc3c2=O)cc1	.	-	-	-	-	-	.
CCC(C)NC(=O)c1c(N)n(CCCOC)c2nc3ccccc3nc12 (stereo not given)	.	-	-	.	-	-	.
COc1ccc(C[C@H]2NC[C@H](O)[C@H]2OC(C)=O)cc1	-	100	100	.	.	112	94	Jurkat NFkB conf=99
COc1cccc(N=Nc2c(O)[nH]c(=S)[nH]c2=O)c1	57	-	-	-	.	-	.	TAG conf=47
CCOc1ccc(-c2c(C)n(-c3ccc(OCC)cc3)c3[n+]2CCCCC3)cc1	-	100	48	-	.	62	60	Jurkat NFkB conf=79
CC1=C(O)C(=O)C=C2C1=CC=C1C2(C)CCC2(C)C3CC(C)(C(=O)O)CCC3(C)CCC12C (stereo not given)	-	.	.	.	.	.	.
COC(=O)C1=C(c2ccc(OCc3ccccc3)cc2)C[C@@H]2CC[C@H]1N2C(=O)NCc1ccc(OC)c(OC)c1	53	-	-	.	.	.	.	TAG conf=-
C=CCOC(=O)COc1cc(C)cc2oc(=O)c3c(c12)CCC3	-	-	40	-	-	-	32
C[n+]1c(-c2ccccc2)c2cc(N)ccc2c2ccc(N)cc21	-	67	58	-	.	-	54	Jurkat NFkB conf=62
COC(=O)C1=C(c2ccc(OC(F)(F)F)cc2)C[C@@H]2CC[C@H]1N2C(=O)NC1CC1	-	-	-	.	.	.	.
O=C(C1CCCCC1)N1Cc2ccccc2-n2nncc2C1	-	.	.	.	.	.	.
C/C=C(\C)C(=O)OC1C(C)=C2C(C1OC(=O)CCCCC)C(C)(OC(C)=O)CC(OC(=O)CCC)C1(O)C2OC(=O)C1(C)O (stereo not given)	.	-	-	-	.	108	-
